# “And” between values parts separate entries of the source, which are not always exact repeats. Equal entries are not always repeated. The source made the active and inactive calls.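 How the source made its calls: active means compounds lowering cell ATP signal with a fitted AC50 no higher than twice the top tested dose; inconclusive means flat curve with 30 to 70% signal loss, or poor fit; inactive means the rest.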
# Tested on: not listed separately
# Test: SK-MEL-5 parental cell viability reduction, dose response, orthogonal assay for MITF inhibitor project, CellTiter-Glo, dry powder samples, set 2 (AID 624289)
# Details: SK-MEL-5 viability, ATP luminescence (CellTiter-Glo), 24 h; at 35 µM (top of the series)
# Outline: (§1)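 Assay system: SK-MEL-5 human melanoma cells, parental line of primary-screen reporter. Timing: 24 h compound exposure at 37 °C, 5 min reagent, RT. Signal: CellTiter-Glo luminescence of cellular ATP after brief shaking. Doses: pinned compound dose series.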
row,Compound,"activity change, negative = inhibition"
1,C=CCNC1=C(NCC=C)C(=O)c2ccccc2C1=O,-6.6% (inactive)

# Tested on: SK-MEL-5 viability, ATP luminescence (CellTiter-Glo), 24 h
# Test: as above
# Details: not given
# Outline: as §1
row,Compound,AC50
1,O=C(NC1=C(c2ccc(OC(F)(F)F)cc2)C(=O)c2ccccc2C1=O)c1ccco1,23.1 µM
2,NC1=C(c2ccccc2)C(=O)c2ccccc2C1=O,28.5 µM
3,CN1CCN(C2=C(NS(=O)(=O)c3ccc(Br)cc3)C(=O)c3ccccc3C2=O)CC1,> 70 µM (inactive)
4,CCN1CCN(C2=C(NS(=O)(=O)c3ccc(Br)s3)C(=O)c3ccccc3C2=O)CC1,26.1 µM
5,COc1ccc(S(=O)(=O)N(C(C)=O)c2ccc(OC(C)=O)c3ccccc23)cc1[N+](=O)[O-],19.9 µM
6,COc1ccc(C2=C(NC(=O)c3ccc(OC)cc3-c3cccc(OC)c3)C(=O)c3ccccc3C2=O)cc1,> 70 µM (inactive)
7,COc1ccc(C2=C(NC(=O)c3cccc(Cl)c3)C(=O)c3ccccc3C2=O)cc1,23.1 µM
8,C=CCNC1=C(N2CCN(C)CC2)C(=O)c2ccccc2C1=O,20.1 µM
9,O=C(NC1=C(Cl)C(=O)c2ccccc2C1=O)c1ccccc1,4.73 µM
10,Cc1ccc(C(=O)NC2=C(c3ccc(OC(F)(F)F)cc3)C(=O)c3ccccc3C2=O)o1,29.5 µM
11,CN1CCN(C2=C(NS(=O)(=O)c3ccc(Br)s3)C(=O)c3ccccc3C2=O)CC1,13.9 µM
12,O=C1C=C(Nc2ccccc2)C(=O)c2ccccc21,1.46 µM
13,C=CCNC1=C(NS(=O)(=O)c2cccs2)C(=O)c2ccccc2C1=O,24.4 µM
14,O=C1C(NS(=O)(=O)c2cccs2)=C(N2CCOCC2)C(=O)c2ccccc21,21.1 µM
15,C=CCNC1=C(NCCCN(CC)CC)C(=O)c2ccccc2C1=O,11.5 µM
16,COc1ccc(C2=C(NC(=O)c3ccccc3OC)C(=O)c3ccccc3C2=O)cc1,> 70 µM (inactive)
17,CCN(CC)CCCCNC1=C(Nc2ccccc2)C(=O)c2ccccc2C1=O,33.2 µM
18,COc1ccc(C2=C(NC(=O)c3ccc(Cl)cc3)C(=O)c3ccccc3C2=O)cc1,25.2 µM
19,COc1ccc(C2=C(NC(=O)c3cccc(OC)c3)C(=O)c3ccccc3C2=O)cc1,24.4 µM
20,O=C1C(NS(=O)(=O)c2ccc(Br)cc2)=C(N2CCCCC2)C(=O)c2ccccc21,32.6 µM
21,NC1=C(c2ccc(OC(F)(F)F)cc2)C(=O)c2ccccc2C1=O,> 70 µM (inactive)
22,COc1cccc(-c2cc(C(=O)NC3=C(Cl)C(=O)c4ccccc4C3=O)ccc2OC)c1,22.4 µM

row,Compound,AC50
1,O=C(NC1=C(c2ccccc2)C(=O)c2ccccc2C1=O)c1ccc(Br)cc1,28.9 µM
2,CN1CCN(C2=C(NS(=O)(=O)c3ccccc3)C(=O)c3ccccc3C2=O)CC1,11.1 µM
3,CCN1CCN(C2=C(NS(=O)(=O)c3cccs3)C(=O)c3ccccc3C2=O)CC1,19.2 µM
4,O=C1C(NS(=O)(=O)c2ccc(Br)cc2)=C(N2CCN(c3ccccc3)CC2)C(=O)c2ccccc21,25.2 µM
5,O=C1C(NS(=O)(=O)c2ccc(Br)s2)=C(N2CCSCC2)C(=O)c2ccccc21,29.1 µM
6,COc1ccc(C2=C(NC(C)=O)C(=O)c3ccccc3C2=O)cc1,11.7 µM
7,O=C(NC1=C(N2CCSCC2)C(=O)c2ccccc2C1=O)c1ccccc1,13.2 µM
8,C=CCNC1=C(N2CCN(CC)CC2)C(=O)c2ccccc2C1=O,20.1 µM
9,O=C1C(NS(=O)(=O)c2ccc(Br)s2)=C(N2CCCCC2)C(=O)c2ccccc21,28.9 µM
10,O=C(NC1=C(c2ccc(Oc3ccccc3)cc2)C(=O)c2ccccc2C1=O)c1ccccc1,> 70 µM (inactive)
11,O=C1C(NS(=O)(=O)c2ccccc2)=C(N2CCOCC2)C(=O)c2ccccc21,19.4 µM
12,COc1ccc(C(=O)NC2=C(c3ccccc3)C(=O)c3ccccc3C2=O)cc1,21.5 µM
13,O=C1C(Nc2ccccc2)=C(N2CCN(c3ccccc3)CC2)C(=O)c2ccccc21,> 70 µM (inactive)
14,CC(=O)NC1=C(c2cccc(Cl)c2)C(=O)c2ccccc2C1=O,11.5 µM
15,CN1CCN(C2=C(NC(=O)c3ccccc3)C(=O)c3ccccc3C2=O)CC1,5.15 µM
16,CCN1CCN(C2=C(NC(=O)c3ccccc3)C(=O)c3ccccc3C2=O)CC1,5.2 µM
17,CCN1CCN(C2=C(NC(=O)c3ccc(Br)cc3)C(=O)c3ccccc3C2=O)CC1,3.7 µM
18,C[C@@H](NC1=C(Nc2ccccc2)C(=O)c2ccccc2C1=O)c1ccccc1,> 70 µM (inactive)
19,CC(=O)N(C)C1=C(N2CCCCC2)C(=O)c2ccccc2C1=O,2.67 µM
20,NC1=CC(=O)c2ccccc2C1=O,7.35 µM
21,O=C(NC1=C(N2CCSCC2)C(=O)c2ccccc2C1=O)c1ccc(Br)cc1,28.1 µM
22,O=C(NC1=C(N2CCOCC2)C(=O)c2ccccc2C1=O)c1ccccc1,18.2 µM

row,Compound,AC50
1,O=C1C(NS(=O)(=O)c2ccc(Br)cc2)=C(c2ccccc2)C(=O)c2ccccc21,30.9 µM
2,O=C1C(Nc2ccccc2)=C(N2CCOCC2)C(=O)c2ccccc21,29.3 µM and 24.5 µM
3,CCN1CCN(C2=C(N(C)C(C)=O)C(=O)c3ccccc3C2=O)CC1,3.29 µM
4,COc1ccc(C2=C(NC(=O)c3ccccc3Cl)C(=O)c3ccccc3C2=O)cc1,17.1 µM
5,C=CCNC1=C(N2CCOCC2)C(=O)c2ccccc2C1=O,6.79 µM
6,NC1=C(NC(=O)c2ccccc2)C(=O)c2ccccc2C1=O,10.1 µM
7,O=C(NC1=C(c2ccccc2)C(=O)c2ccccc2C1=O)c1ccccc1,20.6 µM
8,O=C1C(NS(=O)(=O)c2ccc(Br)cc2)=C(N2CCSCC2)C(=O)c2ccccc21,32.5 µM
9,CC(=O)N(C)C1=C(N2CCN(C)CC2)C(=O)c2ccccc2C1=O,3.16 µM
10,C=CCNC1=C(N2CCCCC2)C(=O)c2ccccc2C1=O,2.66 µM
11,O=C(NC1=C(N2CCOCC2)C(=O)c2ccccc2C1=O)c1ccc(Br)cc1,15.9 µM
12,COc1cccc(C2=C(NC(=O)c3ccccc3)C(=O)c3ccccc3C2=O)c1,19.1 µM
13,COc1ccc(C2=C(NC(=O)c3ccc4ccccc4c3)C(=O)c3ccccc3C2=O)cc1,> 70 µM (inactive)
14,CCN(CC)CCCNC1=C(Nc2ccccc2)C(=O)c2ccccc2C1=O,21.1 µM
15,COc1ccc(C(=O)NC2=C(c3ccc(OC)cc3)C(=O)c3ccccc3C2=O)cc1,15 µM
16,C=CCNC1=C(N(C)C(C)=O)C(=O)c2ccccc2C1=O,0.274 µM
17,O=C1C(NS(=O)(=O)c2ccc(Br)cc2)=C(N2CCOCC2)C(=O)c2ccccc21,12.2 µM
18,O=C1C(Nc2ccccc2)=C(N2CCCCC2)C(=O)c2ccccc21,8.69 µM
19,C=C1C(=O)OC2C1CC/C(C)=C\CCC1(C)OC21 (centres undefined),> 70 µM (inactive)
20,C=CCNC1=C(NCCCN2CCOCC2)C(=O)c2ccccc2C1=O,33.1 µM
21,CCN1CCN(C2=C(Nc3ccccc3)C(=O)c3ccccc3C2=O)CC1,14.2 µM
22,O=C(CNc1cccc2ccccc12)N/N=C/c1ccc([N+](=O)[O-])o1,19.8 µM

row,Compound,AC50
1,CC(=O)NC1=C(c2ccc3c(c2)oc2ccccc23)C(=O)c2ccccc2C1=O,17.4 µM
2,CN1CCN(C2=C(NC(=O)c3ccc(Br)cc3)C(=O)c3ccccc3C2=O)CC1,3.05 µM
3,CCN1CCN(C2=C(NS(=O)(=O)c3ccc(Br)cc3)C(=O)c3ccccc3C2=O)CC1,25.4 µM
4,Cc1nc2ccccc2n1/N=C/c1ccc([N+](=O)[O-])s1,6.5 µM
5,CN1CCN(C2=C(Nc3ccccc3)C(=O)c3ccccc3C2=O)CC1,14.1 µM
6,CCN(CC)CCNC1=C(Nc2ccccc2)C(=O)c2ccccc2C1=O,36.4 µM
7,C=CCNC1=C(NCCN(CC)CC)C(=O)c2ccccc2C1=O,9.17 µM
8,O=C(NC1=C(c2ccc(OC(F)(F)F)cc2)C(=O)c2ccccc2C1=O)c1ccccc1,24.3 µM
9,CCN(CC)CCCNC1=C(N(C)C(C)=O)C(=O)c2ccccc2C1=O,3.19 µM
10,O=C1C(NS(=O)(=O)c2ccc(Br)s2)=C(N2CCOCC2)C(=O)c2ccccc21,23.2 µM
11,C=CCNC1=C(NS(=O)(=O)c2ccc(Br)cc2)C(=O)c2ccccc2C1=O,24.4 µM
12,O=C(NC1=C(c2ccccc2)C(=O)c2ccccc2C1=O)c1ccco1,20.4 µM
13,O=C(NC1=C(N2CCN(c3ccccc3)CC2)C(=O)c2ccccc2C1=O)c1ccccc1,> 70 µM (inactive)
14,CC(=O)NC1=C(c2ccc(Cl)cc2)C(=O)c2ccccc2C1=O,15.8 µM
15,CC(=O)NC1=C(c2ccc(Oc3ccccc3)cc2)C(=O)c2ccccc2C1=O,14.2 µM
16,C=CCNC1=C(N2CCSCC2)C(=O)c2ccccc2C1=O,12.3 µM
17,Cc1ccc(C(=O)NC2=C(c3ccccc3)C(=O)c3ccccc3C2=O)o1,19.3 µM
18,CC(=O)N(C)C1=C(N2CCOCC2)C(=O)c2ccccc2C1=O,5.55 µM
19,COC1=C(NS(=O)(=O)c2ccccc2)C(=O)c2ccccc2C1=O,7.28 µM
20,C=CCNC1=C(Cl)C(=O)c2ccccc2C1=O,5.18 µM and 7.1 µM
21,CC(=O)NC1=C(c2ccccc2)C(=O)c2ccccc2C1=O,15.2 µM
22,CCN1c2ccccc2NC2N=C(OC)C(c3ccccc3)C21 (centres undefined),11.1 µM

# Reference: PubChem BioAssay AID624289 (Broad Institute, 2012)
